In ChEMBL document CHEMBL1157190, “Design, synthesis, and anticonvulsant activity of N-phenylamino derivatives of 3,3-dialkyl-pyrrolidine-2,5-diones and hexahydro-isoindole-1,3-diones” (Bioorg Med Chem, 2008):
Activity calls are given as the source filed them. The rule behind the calls is not given here.

Key:
Rattus norvegicus [1] = test: Anticonvulsant activity in Sprague-Dawley rat assessed as protection against seizure at 50 mg/kg, po after 4 hrs by subcutaneous pentylenetetrazole test; assay type: functional
In short: (§1)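 Male Sprague–Dawley rats dosed orally at 50 mg/kg as a 0.5% methylcellulose/water suspension, four animals per time point. Convulsant given subcutaneously at 0.25, 0.5, 1, 2 and 4 h after dosing; rotorod motor impairment assessed in parallel. Read-out: number of rats of four protected.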

Mus musculus [2] = test: Anticonvulsant activity in ip dosed CF1 albino mouse assessed as inhibition of maximal electroshock-induced electrical stimulus at 300 mg/kg after 4 hrs; assay type: functional, organism-based; design: dose 300 mg/kg
In short: (§2)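 Male CF-1 mice injected intraperitoneally at 30, 100 and 300 mg/kg, suspended in 0.5% methylcellulose/water. MES or subcutaneous pentylenetetrazole challenge at 0.5 and 4 h; selected compounds also at 1 or 2 h.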

Mus musculus [3] = test: Anticonvulsant activity in ip dosed CF1 albino mouse assessed as inhibition of subcutaneous pentylenetetrazole-induced electrical stimulus at 300 mg/kg after 4 hrs; assay type: functional, organism-based; design: dose 300 mg/kg; in short: as §2
Rattus norvegicus [4] = test: Anticonvulsant activity in Sprague-Dawley rat assessed as protection against seizure at 50 mg/kg, po after 2 hrs by subcutaneous pentylenetetrazole test; assay type: functional, organism-based; design: dose 50 mg/kg; in short: as §1
Mus musculus [5] = test: Neurotoxicity in ip dosed CF1 albino mouse after 0.5 hr by rotarod test; assay type: toxicity, organism-based; settings: in vivo
In short: (§3)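 CF-1 mice given 30, 100 or 300 mg/kg ip in 0.5% methylcellulose/water, examined at 0.5 and 4 h. Rotorod test: neurotoxicity is the inability to keep equilibrium on the rod for a given time. Value is the minimum dose giving motor impairment; a dash means none at 300 mg/kg.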

Rattus norvegicus [6] = test: Neurotoxicity in po dosed Sprague-Dawley rat at 50 mg/kg by rotarod test; assay type: toxicity, organism-based; design: dose 50 mg/kg, route oral; settings: in vivo; in short: as §1
Mus musculus [7] = test: Anticonvulsant activity in ip dosed CF1 albino mouse assessed as inhibition of maximal electroshock-induced electrical stimulus at 300 mg/kg after 0.5 hr; assay type: functional, organism-based; design: dose 300 mg/kg; in short: as §2
Rattus norvegicus [8] = test: Anticonvulsant activity in Sprague-Dawley rat assessed as protection against seizure at 50 mg/kg, po after 0.5 hr by subcutaneous pentylenetetrazole test; assay type: functional; in short: as §1
Mus musculus [9] = test: Anticonvulsant activity in ip dosed CF1 albino mouse assessed as inhibition of subcutaneous pentylenetetrazole-induced electrical stimulus after 0.5 hr; assay type: functional; in short: as §2
Mus musculus [10] = test: Neurotoxicity in ip dosed CF1 albino mouse at 300 mg/kg after 4 hrs by rotarod test; assay type: toxicity, organism-based; design: dose 300 mg/kg, route intraperitoneal; settings: in vivo; in short: as §3
Rattus norvegicus [11] = test: Anticonvulsant activity in Sprague-Dawley rat assessed as protection against seizure rat at 50 mg/kg, po after 0.25 hr by subcutaneous pentylenetetrazole test; assay type: functional; in short: as §1
Rattus norvegicus [12] = test: Anticonvulsant activity in Sprague-Dawley rat assessed as protection against seizure at 50 mg/kg, po after 1 hr by subcutaneous pentylenetetrazole test; assay type: functional, organism-based; design: dose 50 mg/kg; in short: as §1
[13] = Lipophilicity, log kw of compound by RP-HPLC; assay type: physicochemical
In short: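 RP-HPLC on a C18 end-capped column at room temperature, with UV detection at 214 nm and uracil as the unretained marker. Capacity factor k = (tr − t0)/t0, from the mean of three measurement sets. log k extrapolated to 100% water (log k = log kw − Sφ) to give log kw.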

Rattus norvegicus [14] = test: Anticonvulsant activity in po dosed Sprague-Dawley rat assessed as inhibition of maximal electroshock-induced electrical stimulus after 0.5 hr; assay type: functional
In short: (§4)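 Oral dosing in male Sprague–Dawley rats at the previously estimated time of peak effect. Groups of eight rats received various doses until at least three points fell between 10 and 90% MES protection or minimal neurotoxicity (rotorod). ED50 and TD50 with 95% confidence intervals from regression of the plotted data; protective index = TD50/ED50.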

Rattus norvegicus [15] = test: Anticonvulsant activity in Sprague-Dawley rat assessed as protection against seizure at 30 mg/kg, po after 0.25 hr by maximal electroshock test; assay type: functional
In short: (§5)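 Male Sprague–Dawley rats; compound suspended in 0.5% methylcellulose/water and given orally at a fixed 30 mg/kg, four rats per time point. MES test run at 0.25, 0.5, 1, 2 and 4 h after dosing, with motor impairment checked in parallel. Read-out: number of rats of four protected.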

Rattus norvegicus [16] = test: Anticonvulsant activity in Sprague-Dawley rat assessed as protection against seizure at 30 mg/kg, po after 0.5 hr by maximal electroshock test; assay type: functional; in short: as §5
Rattus norvegicus [17] = test: Anticonvulsant activity in Sprague-Dawley rat assessed as protection against seizure at 30 mg/kg, po after 1 hr by maximal electroshock test; assay type: functional; in short: as §5
Rattus norvegicus [18] = test: Anticonvulsant activity in Sprague-Dawley rat assessed as protection against seizure at 30 mg/kg, po after 2 hrs by maximal electroshock test; assay type: functional; in short: as §5
Mus musculus [19] = test: Anticonvulsant activity in ip dosed CF1 albino mouse assessed as inhibition of maximal electroshock-induced electrical stimulus after 0.5 hr; assay type: functional; in short: as §2
Rattus norvegicus [20] = test: Anticonvulsant activity in Sprague-Dawley rat assessed as protection against seizure at 30 mg/kg, po after 4 hrs by maximal electroshock test; assay type: functional; in short: as §5
Rattus norvegicus [21] = species: Rattus norvegicus; test: Protective index, ratio of TD50 for Sprague-Dawley rat by rotarod test to ED50 for Sprague-Dawley rat by MES test after 0.5 hr; assay type: functional; in short: as §4
[22] = Neurotoxicity in po dosed Sprague-Dawley rat after 0.5 hr by rotarod test; assay type: toxicity, organism-based; settings: in vivo; in short: as §4
Mus musculus [23] = test: Anticonvulsant activity in ip dosed CF1 albino mouse assessed as inhibition of subcutaneous pentylenetetrazole-induced electrical stimulus after 4 hrs; assay type: functional; in short: as §2
Mus musculus [24] = test: Neurotoxicity in ip dosed CF1 albino mouse at 300 mg/kg after 0.5 hr by rotarod test; assay type: toxicity, organism-based; design: dose 300 mg/kg, route intraperitoneal; settings: in vivo; in short: as §3
Mus musculus [25] = test: Neurotoxicity in ip dosed CF1 albino mouse after 4 hrs by rotarod test; assay type: toxicity, organism-based; settings: in vivo; in short: as §3
Mus musculus [26] = test: Anticonvulsant activity in ip dosed CF1 albino mouse assessed as inhibition of maximal electroshock-induced electrical stimulus after 1 hr; assay type: functional; in short: as §2
Mus musculus [27] = test: Anticonvulsant activity in ip dosed CF1 albino mouse assessed as inhibition of maximal electroshock-induced electrical stimulus after 4 hrs; assay type: functional; in short: as §2
Mus musculus [28] = test: Anticonvulsant activity in ip dosed CF1 albino mouse assessed as inhibition of subcutaneous pentylenetetrazole-induced electrical stimulus at 300 mg/kg after 0.5 hr; assay type: functional, organism-based; design: dose 300 mg/kg; in short: as §2
Rattus norvegicus [29] = test: Antiepileptic activity in pilocarpine-induced status prevention in Sprague-Dawley rat assessed as weight change in post first stage 3 seizure at 65 mg/kg after 24 hrs; assay type: functional
In short: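 Pilocarpine-induced status prevention in rats. Compound given ip at time zero (65 or 450 mg/kg), followed by a challenge dose of pilocarpine. Seizure severity scored on the Racine scale. Average weight change (g, ±SEM) recorded for protected and non-protected rats.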

CCCCC1(C)CC(=O)N(Nc2ccc(Br)cc2)C1=O (configuration not stated)
Activity (Rattus norvegicus [1]): inactive
Activity (Mus musculus [2]): inactive
Activity (Mus musculus [3]): inactive
Activity (Rattus norvegicus [4]): inactive
Activity (Mus musculus [5]): 300 mg/kg
Activity (Rattus norvegicus [6]): Non-toxic
Activity (Mus musculus [7]): inactive
Activity (Rattus norvegicus [8]): 25%
Activity (Mus musculus [9]): 300 mg/kg
Activity (Mus musculus [10]): Not Active
Activity (Rattus norvegicus [11]): inactive
Activity (Rattus norvegicus [12]): inactive
log K [13]: 2.539

CC1(C)CC(=O)N(Nc2ccccc2)C1=O
ED50 (Rattus norvegicus [14]): 69.9 mg/kg
Activity (Rattus norvegicus [15]): 25%
Activity (Rattus norvegicus [16]): inactive
Activity (Rattus norvegicus [17]): 50%
Activity (Mus musculus [2]): inactive
Activity (Mus musculus [3]): inactive
Activity (Mus musculus [5]): 100 mg/kg
Activity (Rattus norvegicus [18]): inactive
Activity (Mus musculus [9]): 300 mg/kg
Activity (Mus musculus [10]): Not Active
Activity (Mus musculus [19]): 300 mg/kg
log K [13]: 1.471
Activity (Rattus norvegicus [20]): inactive
Ratio TD50/ED50 (Rattus norvegicus [21]): 7.15
TD50 at 0.5 h [22]: 500 mg/kg

CCC1(C)CC(=O)NC1=O (configuration not stated) [ETHOSUXIMIDE]
Activity (Rattus norvegicus [1]): inactive
Activity (Mus musculus [23]): 300 mg/kg
Activity (Mus musculus [2]): inactive
Activity (Mus musculus [7]): inactive
Activity (Mus musculus [9]): 100 mg/kg
Activity (Mus musculus [10]): Not Active
Activity (Mus musculus [24]): Not Active
Activity (Rattus norvegicus [11]): inactive

CCCC1(C)CC(=O)N(Nc2ccc(Cl)cc2Cl)C1=O (configuration not stated)
Activity (Rattus norvegicus [1]): 25%
Activity (Mus musculus [2]): inactive
Activity (Mus musculus [3]): inactive
Activity (Rattus norvegicus [4]): inactive
Activity (Rattus norvegicus [6]): Non-toxic
Activity (Mus musculus [7]): inactive
Activity (Rattus norvegicus [8]): 50%
Activity (Mus musculus [9]): 100 mg/kg
Activity (Mus musculus [10]): Not Active
Activity (Mus musculus [24]): Not Active
Activity (Rattus norvegicus [11]): 25%
Activity (Rattus norvegicus [12]): Active
log K [13]: 2.647

CCC1(C)CC(=O)N(Nc2ccc(Cl)cc2Cl)C1=O (configuration not stated)
Activity (Mus musculus [25]): 300 mg/kg
Activity (Rattus norvegicus [15]): inactive
Activity (Rattus norvegicus [16]): 25%
Activity (Mus musculus [23]): 300 mg/kg
Activity (Rattus norvegicus [17]): inactive
Activity (Mus musculus [26]): 100 mg/kg
Activity (Mus musculus [5]): 30 mg/kg
Activity (Rattus norvegicus [18]): 25%
Activity (Mus musculus [27]): 300 mg/kg
Activity (Mus musculus [9]): 100 mg/kg
Activity (Mus musculus [19]): 300 mg/kg
log K [13]: 2.334
Activity (Rattus norvegicus [20]): inactive

CC1(C)CC(=O)N(Nc2ccc(Br)cc2)C1=O
Activity (Rattus norvegicus [16]): 25%
Activity (Rattus norvegicus [17]): 25%
Activity (Mus musculus [28]): inactive
Activity (Mus musculus [3]): inactive
Activity (Mus musculus [26]): 100 mg/kg
Activity (Mus musculus [5]): 300 mg/kg
Activity (Rattus norvegicus [18]): 50%
Activity (Mus musculus [27]): 300 mg/kg
Activity (Mus musculus [10]): Not Active
Activity (Mus musculus [19]): 300 mg/kg
log K [13]: 1.864
Activity (Rattus norvegicus [20]): 50%

CC1(C)CC(=O)N(Nc2cccc(Cl)c2)C1=O
Activity (Mus musculus [28]): inactive
Activity (Mus musculus [2]): inactive
Activity (Mus musculus [3]): inactive
Activity (Mus musculus [5]): 300 mg/kg
Activity (Rattus norvegicus [29]): 15 g
Activity (Mus musculus [10]): Not Active
Activity (Mus musculus [19]): 100 mg/kg
log K [13]: 2.071
